According to ChEMBL document CHEMBL5653617, “Inhibition of BRD4 attenuates tumor cell self-renewal and suppresses stem cell signaling in MYC driven medulloblastoma” (Oncotarget, 2014):
Calls of active or inactive are those of the source.

What was measured:
Daoy [1] = test: Downregulation of CENPF gene expression in human Daoy cells at 300 nM by GSEA method; assay type: functional, cell-based
In short: (§1)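 Daoy cells treated with DMSO or 300 nM drug. RNA extracted and hybridized to Affymetrix HG-ST2.0 arrays. Analysis in R/Bioconductor with gene set enrichment analysis. Regulated transcripts defined as p < 0.05, FDR < 0.05, fold change < 0.67 (down) or > 1.5 (up).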

[2] = biological target: Bromodomain-containing protein 4 (Homo sapiens) (UniProt O60885); conditions: D283 Med, dose 300.0 nM
Daoy [3] = test: Induction of senescence in human Daoy cells assessed as increase in p21 mRNA expression at 300 nM by RT-qPCR analysis; assay type: functional, cell-based
In short: (§2)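 Cells treated with 300 nM drug or DMSO. p16, p21 and p27 mRNA measured by TaqMan qPCR with ΔΔCt quantitation, in triplicate.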

D458 Med [4] = test: Induction of cell cycle arrest in human D458 Med cells assessed as S phase cells at 300 nM incubated for 48 hrs by flow cytometry analysis (reference value: 43.54 +/- 3.48%); assay type: functional
Daoy [5] = test: Downregulation of CDC25B gene expression in human Daoy cells at 300 nM by GSEA method; assay type: functional, cell-based; in short: as §1
[6] = biological target: Bromodomain-containing protein 4 (Homo sapiens) (UniProt O60885); conditions: Daoy, dose 300.0 nM
Daoy [7] = test: Induction of senescence in human Daoy cells assessed as increase in p16 mRNA expression at 300 nM by RT-qPCR analysis; assay type: functional, cell-based; in short: as §2
D458 Med [8] = test: Induction of cell cycle arrest in human D458 Med cells assessed as G2/M phase cells at 300 nM incubated for 48 hrs by flow cytometry analysis (reference value: 18.72 +/- 2.62%); assay type: functional
[9] = biological target: Bromodomain-containing protein 4 (Homo sapiens) (UniProt O60885); conditions: Daoy, dose 100-300 nM, time 48.0 hrs
Daoy [10] = test: Antiproliferative activity in human Daoy cells assessed as inhibition of cell growth at 300 nM by flow cytometry analysis; assay type: functional, cell-based
In short: (§3)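 ViaCount flow cytometric cell count. Cells seeded in medium, DMSO or drug added 24 h later, cultured a further 48 h. Cells then pelleted, washed, stained with Viacount reagent and counted on a Guava cytometer. Vehicle control DMSO.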

[11] = biological target: Bromodomain-containing protein 4 (Homo sapiens) (UniProt O60885); conditions: D458 Med, dose 300.0 nM
Daoy [12] = test: Induction of senescence in human Daoy cells assessed as decrease in phosphorylated RB protein expression at 300 nM by immunoblot analysis; assay type: functional, cell-based
In short: (§4)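 Protein lysates prepared in RIPA buffer with protease inhibitors. Standard western blot with HRP-conjugated secondary antibodies and chemiluminescent detection.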

[13] = biological target: Bromodomain-containing protein 4 (Homo sapiens) (UniProt O60885); conditions: D283 Med, dose 300.0 nM; remark: listed apart in the source
[14] = biological target: Bromodomain-containing protein 4 (Homo sapiens) (UniProt O60885); conditions: Daoy, dose 300.0 nM; remark: listed apart in the source
[15] = biological target: Bromodomain-containing protein 4 (Homo sapiens) (UniProt O60885); conditions: D425 Med, dose 300.0 nM
Daoy [16] = test: Induction of cell cycle arrest in human Daoy cells assessed as S phase cells at 300 nM incubated for 48 hrs by flow cytometry analysis (reference value: 15.39 +/- 1.73%); assay type: functional
Daoy [17] = test: Antiproliferative activity in human Daoy cells assessed as inhibition of cell growth measured upto 120 hrs by xCELLigence system; assay type: functional, cell-based; conditions: dose 0.1-1 µM
In short: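 Real-time impedance growth monitoring (xCELLigence, E-Plate 96). 1000 cells/well plated, DMSO or drug at varying concentrations added 24 h later, growth recorded continuously over time.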

[18] = biological target: Bromodomain-containing protein 4 (Homo sapiens) (UniProt O60885); conditions: D283 Med, time 24-48 hrs
D458 Med [19] = test: Inhibition of colony formation in human D458 Med cells at 100 to 300 nM incubated for 8 to 11 days by NBT staining based methyl cellulose colony growth assay; assay type: functional, cell-based; conditions: dose 100-300 nM, time 8-11 day
In short: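 500 cells/well suspended in DMEM with methyl cellulose (1.3% final) containing 150 or 300 nM drug or DMSO, plated in triplicate. Colonies formed over 8–11 days, then stained with NBT (1 mg/ml) for 24 h at 37 °C. Colonies of ≥50 cells counted.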

[20] = biological target: Bromodomain-containing protein 4 (Homo sapiens) (UniProt O60885); conditions: Daoy, dose 300.0 nM; remark: listed apart in the source
[21] = biological target: Bromodomain-containing protein 4 (Homo sapiens) (UniProt O60885); conditions: Daoy, dose 300.0 nM; remark: listed apart in the source
Daoy [22] = test: Antitumor activity against human Daoy cells xenografted in athymic nude mice assessed as inhibition of proliferation at 50 mg/kg, ip measured after 5 days by Ki67 staining based analysis; assay type: functional, organism-based; conditions: time 5.0 day
In short: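 Daoy cells (1.0×10^7 in PBS) injected into the flank of athymic nude mice. Once tumors were palpable, drug given 50 mg/kg i.p. with DMSO as vehicle control. Animals were sacrificed after a 5-day treatment. Tumors were assessed by Ki67 IHC and by senescence-associated β-galactosidase staining.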

[23] = biological target: Bromodomain-containing protein 4 (Homo sapiens) (UniProt O60885); conditions: D425 Med, dose 300.0 nM; remark: listed apart in the source
D425 Med [24] = test: Antiproliferative activity in human D425 Med cells assessed as inhibition of cell growth at 300 nM by flow cytometry analysis; assay type: functional, cell-based; in short: as §3
D425 Med [25] = test: Induction of cell cycle arrest in human D425 Med cells assessed as S phase cells at 300 nM incubated for 48 hrs by flow cytometry analysis (reference value: 28.96 +/- 0.89%); assay type: functional
[26] = biological target: Bromodomain-containing protein 4 (Homo sapiens) (UniProt O60885); conditions: D425 Med, dose 300.0 nM; remark: listed apart in the source
[27] = biological target: Bromodomain-containing protein 4 (Homo sapiens) (UniProt O60885); conditions: D458 Med, dose 300.0 nM; remark: listed apart in the source
Daoy [28] = test: Induction of senescence in human Daoy cells assessed as increase in p27 protein expression at 300 nM by immunoblot analysis; assay type: functional, cell-based; in short: as §4
[29] = biological target: Bromodomain-containing protein 4 (Homo sapiens) (UniProt O60885); conditions: D283 Med, dose 300.0 nM; remark: listed apart in the source
Daoy [30] = test: Inhibition of E2F1 activity in human Daoy cells at 100 to 300 nM by luciferase based reporter assay; assay type: functional, cell-based; conditions: dose 100-300 nM
In short: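 Cignal pathway reporter system using an E2F1-responsive luciferase reporter. Cells seeded in 24-well plates and transfected with Surefect. DMSO or drug added 8 h later, then incubated a further 24 h before luciferase readout.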

Daoy [31] = test: Downregulation of CRIP1 gene expression in human Daoy cells at 300 nM by GSEA method; assay type: functional, cell-based; in short: as §1
D283 Med = test: Antiproliferative activity in human D283 Med cells assessed as inhibition of cell growth at 300 nM by flow cytometry analysis; assay type: functional, cell-based; in short: as §3

For Cc1sc2c(c1C)C(c1ccc(Cl)cc1)=N[C@@H](CC(=O)OC(C)(C)C)c1nnc(C)n1-2, the Activity (Daoy [1]) was “Active”, the inhibition [2] was “Active” and the Activity (Daoy [3]) was “Active”. For the same compound, the Activity (D458 Med [4]) was 26.58%, the Activity (Daoy [5]) was “Active” and the inhibition [6] was “Active”. For the same compound, the Activity (Daoy [7]) was “Active”, the Activity (D458 Med [8]) was 23.266% and the inhibition [9] was “Dose-Dependent Effect”. The Activity (Daoy [10]) was “Active”, the inhibition [11] was “Active” and the Activity (Daoy [12]) was “Active”. The inhibition [13] was “Active”, the inhibition [14] was “Active” and the inhibition [15] was “Active”. For the same compound, the Activity (Daoy [16]) was 3.736%, the Activity (Daoy [17]) was “Dose-Dependent Effect” and the inhibition [18] was “Active”. For the same compound, the inhibition (D458 Med [19]) was “Active”, the inhibition [20] was “Active” and the inhibition [21] was “Active”. For the same compound, the Activity (Daoy [22]) was “Active”, the inhibition [23] was “Active” and the Activity (D425 Med [24]) was “Active”. For the same compound, the Activity (D425 Med [25]) was 28.636%, the inhibition [26] was “Active” and the inhibition [27] was “Active”. The Activity (Daoy [28]) was “Active”, the inhibition [29] was “Active” and the inhibition (Daoy [30]) was “Active”. The Activity (Daoy [31]) was “Active” and the Activity (D283 Med) was “Active”.
